Source: ChEMBL document CHEMBL3997809, “Design and synthesis of a new series of 3,5-disubstituted isoxazoles active against Trypanosoma cruzi and Leishmania amazonensis” (Eur J Med Chem, 2017)
The source made the active and inactive calls. The rule behind the calls is not given here.

Assays:
Leishmania amazonensis [1] = assay: Growth inhibition of Leishmania amazonensis MHOM/BR/77/LTB0016 amastigote forms expressing beta-galactosidase infected in human THP1 cells at 100 uM after 48 hrs relative to control; type: functional; conditions: for inhibition of growth at 100 µM: MHOM/BR/77/LTB0016, THP-1, 48 h, read-out: GI
Procedure, shortened: (§1)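 THP-1 cells seeded at 4.0 × 10^4 cells/well and differentiated with PMA 100 ng/ml for 72 h. Promastigotes (4-day culture) opsonized 1 h at 34 °C in RPMI-1640 with 10% heat-inactivated human B+ serum. Infection at 10:1 parasite/cell for 3 h at 34 °C, washed, then 24 h for amastigote transformation. Compound treatment in triplicate for 48 h at 34 °C. Read-out: CPRG 100 µM with 0.1% NP-40, 16 h, OD 570/630 nm. Negative control DMSO 1%.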

Trypanosoma cruzi [2] = assay: Growth inhibition of Trypanosoma cruzi Tulahuen amastigote forms infected in human THP1 cells at 100 uM after 48 hrs relative to control; type: functional; conditions: THP-1, 48 h, read-out: GI
Procedure, shortened: (§2)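 PMA-differentiated THP-1 macrophages (4.0 × 10^4 cells/well, 100 ng/ml, 72 h) infected with trypomastigotes at 2:1 parasite/cell overnight at 37 °C. Washed, then 24 h more for amastigote transformation. Compounds added in triplicate for 48 h at 37 °C, 5% CO2. Read-out: CPRG 100 µM with 0.1% NP-40 for 16 h, OD 570/630 nm. Negative control DMSO 1%.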

Trypanosoma cruzi [3] = assay: Trypanocidal activity against Trypanosoma cruzi Tulahuen amastigote forms infected in human THP1 cells after 48 hrs; type: functional, cell-based; conditions: THP-1, 48 h; procedure, shortened: as §2
Trypanosoma cruzi [4] = assay: Trypanocidal activity against Trypanosoma cruzi Tulahuen trypomastigote forms at 3.9 to 250 uM after 72 hrs by MTT assay; type: functional
Procedure, shortened: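 Culture-derived Tulahuen trypomastigotes raised from infected L929 cells, 1.5 × 10^6 parasites/well. Compounds serially diluted from 250 to 3.9 µM, incubated 72 h at 37 °C, 5% CO2. Viability by MTT, OD 540 nm after dissolving formazan in DMSO. Negative control DMSO 1%.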

Leishmania amazonensis [5] = assay: Antileishmanial activity against Leishmania amazonensis MHOM/BR/77/LTB0016 amastigote forms expressing beta-galactosidase infected in human THP1 cells after 48 hrs; type: functional, cell-based; conditions: MHOM/BR/77/LTB0016, THP-1, 48 h; procedure, shortened: as §1
Trypanosoma cruzi [6] = assay: Growth inhibition of Trypanosoma cruzi Tulahuen amastigote forms infected in human THP1 cells at 100 uM using compound after 1 week storage measured after 48 hrs; type: functional, cell-based
[7] = Chemical stability in DMSO after 1 week by mass spectrometric analysis; type: physicochemical; conditions: 168 h
[8] = Cytotoxicity against human THP1 cells assessed as reduction in cell viability after 72 hrs by MTT assay; type: cell-based; conditions: THP-1 cells
Procedure, shortened: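 PMA-differentiated THP-1 cells exposed to serial dilutions from 15.6 to 500 µM for 72 h at 37 °C, 5% CO2. Viability by MTT reduction to formazan, dissolved in DMSO, OD 540 nm. Gives CC50.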

Trypanothione reductase = Trypanothione reductase (Trypanosoma cruzi, UniProt P28593); assay: Inhibition of Trypanosoma cruzi trypanothione reductase expressed in Escherichia coli BL21(DE3) using T(S)2 as substrate incubated for 30 mins in presence of NADPH measured for 30 mins
Trypanothione reductase, sequence (P28593 whole entry): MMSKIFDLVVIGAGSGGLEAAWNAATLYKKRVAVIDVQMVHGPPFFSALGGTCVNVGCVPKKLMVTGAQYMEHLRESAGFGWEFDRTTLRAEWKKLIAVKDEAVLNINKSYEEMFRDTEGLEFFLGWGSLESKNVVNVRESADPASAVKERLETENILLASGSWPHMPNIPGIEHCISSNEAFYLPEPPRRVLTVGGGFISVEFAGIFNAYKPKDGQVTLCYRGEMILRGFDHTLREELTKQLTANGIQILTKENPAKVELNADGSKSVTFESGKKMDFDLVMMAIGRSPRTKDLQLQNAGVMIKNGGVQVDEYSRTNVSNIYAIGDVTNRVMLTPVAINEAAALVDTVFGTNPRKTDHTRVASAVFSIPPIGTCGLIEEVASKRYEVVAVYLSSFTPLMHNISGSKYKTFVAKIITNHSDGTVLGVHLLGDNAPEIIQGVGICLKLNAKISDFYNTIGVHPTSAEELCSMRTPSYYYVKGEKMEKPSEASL
Procedure, shortened: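 Enzyme purified by affinity chromatography. Then T(S)2 1 µM and compound in DMSO added, 30 min at 27 °C, followed by further DTNB. A412 followed for 30 min. Negative control DMSO 1%.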

[9] = Selectivity index, ratio of CC50 for human THP1 cells to IC50 for Trypanosoma cruzi Tulahuen amastigote forms infected in human THP1 cells; type: toxicity, cell-based; conditions: read-out: Ratio CC50/IC50
Procedure, shortened: (§3)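 Ratio of CC50 from the 72 h MTT assay in PMA-differentiated THP-1 cells to IC50 against intracellular amastigotes in THP-1 cells measured by CPRG read-out after 48 h.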

Leishmania infantum = assay: Growth inhibition of Leishmania infantum MHOM/BR/74/PP75 amastigote forms expressing beta-galactosidase infected in human THP1 cells at 50 uM after 48 hrs relative to control; type: functional; conditions: MHOM/BR/74/PP75, THP-1, 48 h, read-out: GI; procedure, shortened: as §1
[10] = Selectivity index, ratio of CC50 for human THP1 cells to IC50 for Leishmania amazonensis MHOM/BR/77/LTB0016 amastigote forms expressing beta-galactosidase infected in human THP1 cells; type: toxicity, cell-based; conditions: read-out: Ratio CC50/IC50; procedure, shortened: as §3
Leishmania amazonensis [11] = assay: Growth inhibition of Leishmania amazonensis MHOM/BR/77/LTB0016 amastigote forms expressing beta-galactosidase infected in human THP1 cells at 2 uM after 48 hrs relative to control; type: functional; conditions: MHOM/BR/77/LTB0016, THP-1, 48 h, read-out: GI; procedure, shortened: as §1
Trypanosoma cruzi [12] = assay: Antitrypanosomal activity against Trypanosoma cruzi trypomastigote forms; type: functional
Trypanosoma cruzi [13] = assay: Growth inhibition of Trypanosoma cruzi Tulahuen amastigote forms infected in human THP1 cells at 20 uM after 48 hrs relative to control; type: functional; conditions: THP-1, 48 h, read-out: GI; procedure, shortened: as §2

Row | Compound | inhibition of growth at 100 µM (Leishmania amazonensis [1]) | inhibition of growth at 100 µM (Trypanosoma cruzi [2]) | IC50 (Trypanosoma cruzi [3]) | Activity (Trypanosoma cruzi [4]) | IC50 (Leishmania amazonensis [5]) | CC50 at 72 h [8] | further results
1 | O=[N+]([O-])c1ccc(-c2cc(CO)on2)cc1 | 4.98% | 12.2% | > 100 µM | inactive | > 100 µM | – | –
2 | CC(=O)OC[C@H]1O[C@H](OCc2cc(-c3ccccc3)no2)[C@H](OC(C)=O)[C@@H](OC(C)=O)[C@@H]1OC(C)=O | 2.06% | 1.16% | > 100 µM | inactive | > 100 µM | – | –
3 | OCc1ccc(-c2cc(-c3ccc(F)cc3)no2)cc1 | – | 10.6% | > 100 µM | inactive | – | – | –
4 | O=C(O)c1cc(-c2ccccc2)no1 | – | 0% | – | inactive | – | – | –
5 | COc1ccc(-c2cc(CN=[N+]=[N-])on2)cc1 | – | 60.4% | – | inactive | – | < 15.6 µM | growth inhibition (GI) (Trypanosoma cruzi [6]): inactive; Stability [7]: Unstable
6 | CC(C)(C)OC(=O)Nc1ccc(-c2cc(-c3ccccc3)no2)cc1 | – | 0% | – | inactive | – | – | –
7 | Cc1ccc(-c2cc(-c3ccc4c(c3)OCO4)no2)cc1 | 28.1% | 81.7% | 1.74 µM | inactive | > 100 µM | 81.3 µM | IC50 (Trypanothione reductase): > 100 µM; selectivity ratio [9]: 46.7
8 | COc1ccc(-c2cc(CO)on2)cc1OC | – | 0% | – | inactive | – | – | –
9 | c1ccc(-c2cc(-c3ccc4c(c3)OCO4)no2)cc1 | – | 64.8% | 23 µM | inactive | – | > 500 µM | growth inhibition (GI) (Leishmania amazonensis [1]): inactive; selectivity ratio [9]: > 21.7
10 | CC(=O)OCc1ccc(-c2cc(-c3ccc4c(c3)OCO4)no2)cc1 | 15.7% | 47.6% | 23.2 µM | inactive | > 100 µM | > 500 µM | selectivity ratio [9]: > 21.5
11 | CC(=O)Nc1ccc(-c2cc(-c3ccccc3)no2)cc1 | – | 0% | – | inactive | – | – | –
12 | O=[N+]([O-])c1ccc(-c2cc(-c3ccc(CO)cc3)on2)cc1 | – | 15.9% | > 100 µM | inactive | – | – | –
13 | OCc1cc(-c2ccccc2)no1 | – | 7.57% | > 100 µM | inactive | – | – | –
14 | ClCc1ccc(-c2cc(-c3ccc4c(c3)OCO4)no2)cc1 | 57.7% | 95.8% | 1.13 µM | inactive | 5.08 µM | 182 µM | IC50 (Trypanothione reductase): > 100 µM; selectivity ratio [9]: 161; inhibition of growth at 50 µM (Leishmania infantum): 9.01%; selectivity ratio [10]: 35.8
15 | Nc1ccc(-c2cc(-c3ccccc3)no2)cc1 | – | 73% | 90.4 µM | inactive | – | 407 µM | selectivity ratio [9]: 4.5
16 | COc1ccc(-c2cc(CO)on2)cc1 | – | 9.32% | > 100 µM | inactive | – | – | –
17 | OC[C@H]1O[C@H](OCc2cc(-c3ccc4c(c3)OCO4)no2)[C@H](O)[C@@H](O)[C@@H]1O | 3.82% | 2.93% | > 100 µM | inactive | > 100 µM | – | –
18 | COc1ccc(-c2cc(-c3ccc(CO)cc3)on2)cc1OC | – | 14.2% | > 100 µM | inactive | – | – | –
19 | C[C@@H]1[C@H](O)[C@@H](C)/C=C/C=C/C=C/C=C/C=C/C=C/C=C/[C@H](O[C@@H]2O[C@H](C)[C@@H](O)[C@H](N)[C@@H]2O)C[C@@H]2O[C@](O)(C[C@@H](O)C[C@@H](O)[C@H](O)CC[C@@H](O)C[C@@H](O)CC(=O)O[C@H]1C)C[C@H](O)[C@H]2C(=O)O [AMPHOTERICIN B] | – | – | – | – | 0.14 µM | 27.9 µM | inhibition of growth at 2 µM (Leishmania amazonensis [11]): 81.6%; selectivity ratio [10]: 199
20 | CC(=O)OC[C@H]1O[C@H](OCc2cc(-c3ccc4c(c3)OCO4)no2)[C@H](OC(C)=O)[C@@H](OC(C)=O)[C@@H]1OC(C)=O | 2.05% | 3.15% | > 100 µM | inactive | > 100 µM | – | –
21 | OCc1cc(-c2ccc3c(c2)OCO3)no1 | – | 1.95% | > 100 µM | inactive | – | – | –
22 | COc1cc([C@@H]2O[C@@H](c3cc(OC)c(OC)c(OC)c3)[C@H](C)[C@H]2C)cc(OC)c1OC [GRANDISIN] | – | – | – | – | – | – | IC50 (Trypanosoma cruzi [12]): 3.7 µM
23 | COc1ccc([C@H]2O[C@@H](c3ccc(OC)c(OC)c3)[C@@H](C)[C@@H]2C)cc1OC | – | – | – | – | – | – | IC50 (Trypanosoma cruzi [12]): 2.3 µM
24 | OCc1ccc(-c2cc(-c3ccccc3)no2)cc1 | – | 7.01% | > 100 µM | inactive | – | – | –
25 | c1ccc(-c2cc(-c3ccccc3)on2)cc1 [3,5-DIPHENYLISOXAZOLE] | 6.03% | 29.4% | > 100 µM | inactive | > 100 µM | – | –
26 | OCc1cc(-c2ccc(F)cc2)no1 | 3.35% | 8.27% | > 100 µM | inactive | > 100 µM | – | –
27 | O=C(Cn1ccnc1[N+](=O)[O-])NCc1ccccc1 [BENZNIDAZOLE] | – | – | – | – | – | > 500 µM | inhibition of growth at 20 µM (Trypanosoma cruzi [13]): 85.9%; selectivity ratio [9]: > 49.1
28 | COc1ccc(-c2cc(-c3ccc(CO)cc3)on2)cc1 | – | 5.77% | > 100 µM | inactive | – | – | –
29 | OC[C@H]1O[C@H](OCc2cc(-c3ccccc3)no2)[C@H](O)[C@@H](O)[C@@H]1O | 4.57% | 7.3% | > 100 µM | inactive | > 100 µM | – | –
30 | OCc1ccc(-c2cc(-c3ccc4c(c3)OCO4)no2)cc1 | 0% | 65% | 5.26 µM | inactive | – | 70.2 µM | IC50 (Trypanothione reductase): > 100 µM; selectivity ratio [9]: 13.3
